Inhibition and Ki data for 16 molecules are collected here from ChEMBL document CHEMBL1139996, “Synthesis, bioactivity, theoretical and molecular docking study of 1-cyano-N-substituted-cyclopropanecarboxamide as ketol-acid reductoisomerase inhibitor” (Bioorg Med Chem Lett, 2007).

The subject of the first assay is Oryza sativa. Kind of assay: Inhibition of rice KARI at 200 ppm. The method in brief: (§1)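 Activity followed as the decrease in A340 at 30 °C. Reaction mix: 0.2 mM NADPH, 1 mM MgCl2, substrate (2-acetolactate or hydroxypyruvate) and inhibitor as required, in 0.1 M Tris–HCl, pH 8.0. Reaction started by adding enzyme. In inhibitor preincubation runs, substrate was added last instead.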
The term inhibition denotes how much of the control response was suppressed. Higher therefore signals a strong effect. `N#CC1(C(=O)Nc2ccc(Cl)cc2Cl)CC1` registered an inhibition of 97%.

For `N#CC1(C(=O)Nc2ccc(Br)cc2)CC1`, the inhibition was found to be 32.2%.

Molecule `N#CC1(C(=O)Nc2ccccc2C(F)(F)F)CC1` returned an inhibition of 0%.

Molecule `N#CC1(C(=O)O)CC1` came in with an inhibition of 100%.

In the case of `Cc1ccccc1NC(=O)C1(C#N)CC1`, the inhibition was found to be 100%.

`N#CC1(C(=O)Nc2cccc(Cl)c2)CC1` yielded an inhibition of 0%.

In turn, `Cc1ccc(NC(=O)C2(C#N)CC2)cc1` gave an inhibition of 61.2%.

In the case of `N#CC1(C(=O)Nc2ccccc2)CC1`, the inhibition was 77.2%.

In the case of `N#CC1(C(=O)NCCO)CC1`, the inhibition came out at 98.9%.

Turning to `CCOC(=O)C1(C#N)CC1`, the inhibition came to 0%.

The molecule `N#CC1(C(=O)Nc2cc(Cl)c(Cl)cc2Cl)CC1` had an inhibition of 0%.

The molecule `N#CC1(C(=O)Nc2ccc(Cl)cc2)CC1` gave an inhibition of 93.9%.

In turn, `N#CC1(C(=O)Nc2cccc(Br)c2)CC1` had an inhibition of 17.2%.

The molecule `N#CC1(C(=O)Nc2cccc(C(F)(F)F)c2)CC1` showed an inhibition of 0%.

Regarding `N#CC1(C(=O)Nc2ccc(C(F)(F)F)cc2)CC1`, the inhibition amounted to 0%.

In the case of `COc1ccc(NC(=O)C2(C#N)CC2)cc1`, the inhibition amounted to 3.95%.

Target in the next assay: not listed separately
Kind of assay: Inhibition of rice KARI. The arrangement: species or system Oryza sativa. The method in brief: as §1
As a reminder, the Ki is the equilibrium dissociation constant of an inhibitor or competing ligand from its target. Higher therefore signals weaker binding. For `N#CC1(C(=O)O)CC1`, affinity was put at a Ki of 95.3 µM.

As to `Cc1ccc(NC(=O)C2(C#N)CC2)cc1`, the inhibitory constant (Ki) is > 300 µM.
